Reference: ChEMBL document CHEMBL1149101, “New antibacterial agents derived from the DNA gyrase inhibitor cyclothialidine” (J Med Chem, 2004)
In brackets after ≈: the same amount, converted by molar mass.

Assays:
Escherichia coli = test: Minimum inhibitory concentration against Escherichia coli 25922; assay type: functional
In short: (§1)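 NCCLS agar dilution on Mueller–Hinton agar, compound incorporated into melted medium at 50 °C. Inoculum about 10⁴ CFU/spot from diluted overnight cultures, multipoint-applied.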

Staphylococcus aureus [1] = test: In vivo effective dose was determined in septicaemic mice (Staphylococcus aureus Smith) when administration iv; assay type: functional
In short: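 Compound given iv as a gelatine microsuspension at 1 and 3 h post-challenge, 5 mice per group. ED50 (mg/kg) from day-4 survival by probit analysis.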

[2] = tested on: Staphylococcus epidermidis; test: Minimum inhibitory concentration against Staphylococcus epidermidis 16/2; assay type: functional; in short: as §1
[3] = biological target: T1, DNA gyrase (Escherichia coli) (UniProt P0AES6+P0AES4)
[4] = tested on: Stenotrophomonas maltophilia; test: Minimum inhibitory concentration against Xanthomonas maltophilia AC739; assay type: functional; in short: as §1
Enterococcus faecalis [5] = test: Minimum inhibitory concentration against Enterococcus faecalis 6; assay type: functional; in short: as §1
Streptococcus pyogenes = test: Minimum inhibitory concentration against Streptococcus pyogenes b15
Staphylococcus aureus [6] = test: Minimum inhibitory concentration against Staphylococcus aureus ATCC 25923; assay type: functional; in short: as §1
Staphylococcus aureus [7] = test: Minimum inhibitory concentration against Staphylococcus aureus Smith; assay type: functional; in short: as §1
HeLa = test: Cytotoxicity in HeLa cells; assay type: cell-based
[8] = Range for minimum inhibitory concentration against Staphylococcus aureus; 0.5-2; assay type: functional
[9] = Minimum inhibitory concentration against Enterococcus faecalis
Mus musculus = species on record: Mus musculus; test: Percentage of binding to the mice plasma protein was determined; assay type: functional
[10] = Range for minimum inhibitory concentration against Enterococcus faecalis; 1-4; assay type: functional
Staphylococcus aureus [11] = test: Minimum inhibitory concentration against Staphylococcus aureus; assay type: functional
Enterococcus faecalis [12] = test: Minimum inhibitory concentration against Enterococcus faecalis; assay type: functional
In short: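 Agar dilution per NCCLS on Mueller–Hinton agar, strain E. faecalis 6 (listed as S. faecalis 6). Compound incorporated into melted medium at 50 °C just before pouring plates. Inoculum about 10⁴ CFU/spot from diluted overnight culture, applied with multipoint inoculator.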

Micrococcus luteus = test: Minimum inhibitory concentration against Micrococcus luteus ATCC 8340; assay type: functional
In short: (§2)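 Agar dilution per NCCLS in BB2 agar + 1% Isovitalex + 7.5% sheep blood + menadione, compound added to melted medium at 50 °C. About 10⁴ CFU/spot from diluted overnight cultures, multipoint-inoculated.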

Staphylococcus aureus [13] = test: Minimum inhibitory concentration against Staphylococcus aureus 887; assay type: functional; in short: as §2
Neisseria meningitidis = test: Minimum inhibitory concentration against Neisseria meningitides 69480; assay type: functional; in short: as §2
[14] = Range for minimum inhibitory concentration against Staphylococcus aureus; 0.06->64; assay type: functional
[15] = Range for minimum inhibitory concentration against Staphylococcus aureus; 4->64; assay type: functional
[16] = Range for minimum inhibitory concentration against Staphylococcus aureus; 0.5->[…]; assay type: functional
[17] = Range for minimum inhibitory concentration against Staphylococcus aureus 0.5->[…]; assay type: functional
[18] = biological target: T1, DNA gyrase (Escherichia coli); test: Maximum noneffective concentration against Escherichia coli DNA gyrase; assay type: protein-complex assay
In short: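 Gyrase A2B2 complex reconstituted from equimolar subunits (25 °C, 0.5 h). Relaxed pUC18 DNA incubated with enzyme at 37 °C for 0.5 h, compound 0.001–100 μg/mL. Products resolved on 0.8% agarose gel. MNEC, read visually, is the highest concentration still allowing complete plasmid supercoiling.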

[19] = Range for minimum inhibitory concentration against Enterococcus faecalis;4-8; assay type: functional
[20] = Range for minimum inhibitory concentration against Enterococcus faecium; 2-8; assay type: functional
[21] = Streptococcus pyogenes, read-out: MIC
[22] = Staphylococcus aureus, ATCC 25923, read-out: MIC
[23] = Staphylococcus aureus, read-out: MIC

Row | Compound | MIC (Escherichia coli) [µg/mL] | MIC [2] [µg/mL] | MNEC [3] [µg/mL] | MIC [4] [µg/mL] | MIC (Enterococcus faecalis [5]) [µg/mL] | MIC (Streptococcus pyogenes; [21]) [µg/mL] | MIC (Staphylococcus aureus [6]; [22]) [µg/mL] | MIC (Staphylococcus aureus [7]; [23]) [µg/mL] | MIC50 (Staphylococcus aureus [11]) [µg/mL] | MIC90 (Staphylococcus aureus [11]) [µg/mL] | also measured
1 | COc1cc(O)c2c(c1C)C(=O)O[C@H](CO)CCC/C(S)=N/[C@H](c1nc(C)no1)CSC2 | > 64 | < 0.12 | 0.005 | 4 (≈ 8.31 µM) | 0.5 (≈ 1.04 µM) | 0.5 (≈ 1.04 µM) | 0.5 (≈ 1.04 µM) | 0.5 (≈ 1.04 µM) | – | – | ED50 (Staphylococcus aureus [1]): 8.5 mg/kg
2 | COC(=O)[C@@H]1CSCc2c(O)cc(OC)c(C)c2C(=O)OCCCC/C(S)=N/1 | > 64 | < 0.12 | 0.01 | 8 (≈ 18.7 µM) | 1 (≈ 2.34 µM) | 1 (≈ 2.34 µM) | 0.5 (≈ 1.17 µM) | 0.25 (≈ 0.585 µM) | – | – | MIC (Staphylococcus aureus [6]): 0.5 µg/mL (≈ 1.17 µM); MIC (Staphylococcus aureus [7]): 0.25 µg/mL (≈ 0.585 µM)
3 | COC(=O)[C@@H]1CSCc2c(O)cc(OC)c(C)c2C(=O)OCC/C(S)=N/1 | > 64 | 0.5 (≈ 1.25 µM) | 0.05 | 8 (≈ 20 µM) | 4 (≈ 10 µM) | 4 (≈ 10 µM) | 2 (≈ 5.01 µM) | 2 (≈ 5.01 µM) | – | – | MIC (Staphylococcus aureus [6]): 2 µg/mL (≈ 5.01 µM); MIC (Staphylococcus aureus [7]): 2 µg/mL (≈ 5.01 µM)
4 | COC(=O)[C@@H]1CSCc2c(O)cc(OC)c(C)c2C(=O)OCCCCC(=O)N1 | > 64 | 1 (≈ 2.43 µM) | 0.05 | 16 (≈ 38.9 µM) | 4 (≈ 9.72 µM) | 4 (≈ 9.72 µM) | 4 (≈ 9.72 µM) | 2 (≈ 4.86 µM) | – | – | IC50 (HeLa): > 50 µg/mL; MIC (Staphylococcus aureus [6]): 4 µg/mL (≈ 9.72 µM); MIC (Staphylococcus aureus [7]): 2 µg/mL (≈ 4.86 µM)
5 | CN[C@H](CC(C)C)C(=O)N[C@H]1C(=O)N[C@@H](CC(N)=O)C(=O)N[C@H]2C(=O)N[C@H]3C(=O)N[C@H](C(=O)N[C@H](C(=O)O)c4cc(O)cc(O)c4-c4cc3ccc4O)[C@H](O)c3ccc(c(Cl)c3)Oc3cc2cc(c3O[C@@H]2O[C@H](CO)[C@@H](O)[C@H](O)[C@H]2O[C@H]2C[C@](C)(N)[C@H](O)[C@H](C)O2)Oc2ccc(cc2Cl)[C@H]1O [VANCOMYCIN] | > 64 | – | – | > 64 | – | – | – | – | 1 (≈ 0.69 µM) | 2 (≈ 1.38 µM) | ED50 (Staphylococcus aureus [1]): 1.5 mg/kg; Range [8]: 2 µg/mL; MIC90 [9]: 4 µg/mL (≈ 2.76 µM); Activity (Mus musculus): 25%; Range [10]: 4 µg/mL; MIC50 (Enterococcus faecalis [12]): 2 µg/mL (≈ 1.38 µM)
6 | COC(=O)[C@@H]1CSCc2c(O)cc(O)c(C)c2C(=O)OCC(NC(=O)OC(C)(C)C)C(=O)N1 (stereo partly drawn) | > 64 | 64 (≈ 132 µM) | 0.2 | > 64 | 64 (≈ 132 µM) | 32 (≈ 66 µM) | > 64 | 128 (≈ 264 µM) | – | – | MIC (Micrococcus luteus): 16 µg/mL (≈ 33 µM); MIC (Staphylococcus aureus [13]): > 64 µg/mL; MIC (Streptococcus pyogenes): 64 µg/mL (≈ 132 µM); MIC (Neisseria meningitidis): 16 µg/mL (≈ 33 µM)
7 | C[C@@H](O)[C@H]1C(=O)N2C(C(=O)O)=C(SCCNC=N)C[C@H]12 [IMIPENEM ANHYDROUS] | – | – | – | – | – | – | – | – | 4 (≈ 13.4 µM) | 16 (≈ 53.4 µM) | Range [14]: 64 µg/mL
8 | COc1cccc(OC)c1C(=O)N[C@@H]1C(=O)N2[C@@H]1SC(C)(C)[C@@H]2C(=O)O [METHICILLIN] | – | – | – | – | – | – | – | – | 32 (≈ 84.1 µM) | > 64 | Range [15]: 64 µg/mL
9 | O=C(O)c1cn(C2CC2)c2cc(N3CCNCC3)c(F)cc2c1=O [CIPROFLOXACIN] | – | – | – | – | – | – | – | – | 0.5 (≈ 1.51 µM) | > 16 | Range [16]: 16 µg/mL
10 | COC(=O)[C@@H]1CSCc2c(O)cc(OC)c(C)c2C(=O)OCC(NC(=O)OC(C)(C)C)C(=O)N1 (stereo partly drawn) | > 64 | 64 (≈ 128 µM) | 0.2 | > 64 | 64 (≈ 128 µM) | 64 (≈ 128 µM) | > 64 | 128 (≈ 257 µM) | – | – | MIC (Micrococcus luteus): 16 µg/mL (≈ 32.1 µM); MIC (Staphylococcus aureus [13]): 64 µg/mL (≈ 128 µM); MIC (Streptococcus pyogenes): 64 µg/mL (≈ 128 µM); MIC (Neisseria meningitidis): 16 µg/mL (≈ 32.1 µM)
11 | CN(C)[C@@H]1C(O)=C(C(N)=O)C(=O)[C@@]2(O)C(O)=C3C(=O)c4c(O)cccc4[C@@](C)(O)[C@H]3C[C@@H]12 [TETRACYCLINE] | – | – | – | – | – | – | – | – | > 16 | > 16 | Range [17]: 16 µg/mL
12 | COC(=O)[C@@H]1CSCc2c(O)cc(OC)c(C)c2C(=O)OCCC(=O)N1 | > 64 | 8 (≈ 20.9 µM) | 0.25 | > 64 | > 64 | – | > 64 | 64 (≈ 167 µM) | – | – | MIC (Micrococcus luteus): 16 µg/mL (≈ 41.7 µM); MIC (Staphylococcus aureus [13]): > 64 µg/mL; MIC (Staphylococcus aureus [6]): 64 µg/mL (≈ 167 µM); MIC (Neisseria meningitidis): 32 µg/mL (≈ 83.5 µM); MNEC [18]: 0.5 µg/mL
13 | CC[C@H]1OC(=O)[C@H](C)[C@@H](O[C@H]2C[C@@](C)(OC)[C@@H](O)[C@H](C)O2)[C@H](C)[C@@H](O[C@@H]2O[C@H](C)C[C@H](N(C)C)[C@H]2O)[C@](C)(O)C[C@@H](C)C(=O)[C@H](C)[C@@H](O)[C@]1(C)O [ERYTHROMYCIN] | – | – | – | – | – | – | – | – | > 16 | > 16 | Range [16]: 16 µg/mL
14 | CO[C@@H]1[C@@H](OC(N)=O)[C@@H](O)[C@H](Oc2ccc3c(O)c(NC(=O)c4ccc(O)c(CC=C(C)C)c4)c(=O)oc3c2C)OC1(C)C [NOVOBIOCIN] | > 64 | 0.25 (≈ 0.408 µM) | – | > 64 | 4 (≈ 6.53 µM) | 1 (≈ 1.63 µM) | 0.25 (≈ 0.408 µM) | 0.12 (≈ 0.196 µM) | – | – | Range [19]: 8 µg/mL; Range [20]: 8 µg/mL; ED50 (Staphylococcus aureus [1]): 3 mg/kg; MIC50 (Enterococcus faecalis [12]): 4 µg/mL (≈ 6.53 µM); MIC90 (Enterococcus faecalis [12]): 8 µg/mL (≈ 13.1 µM)
